Entries after “also recorded” stand apart in the source; their conditions may differ.
Tests used:
[1] = test system: patients with type 2 diabetes mellitus; assay: Fasting plasma glucose; format: in vivo, human; conditions: day 10, 1 day after the last dose
Procedure, shortened: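 Fasting plasma glucose was measured after a 10 h overnight fast. Dosing was oral, once daily with 240 mL water: a single dose on day 1, none on day 2, then daily on days 3–9. Patients were randomized 3:1 to test compound or placebo within each dose group (2.5, 10, 25, 100 mg; n = 12 per group). Descriptive statistics used the treated set (n = 48).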

healthy volunteers = conditions: single oral doses; cited from earlier work
[2] = test system: patients with type 2 diabetes mellitus; assay: Safety and tolerability; format: in vivo, human; conditions: for Diarrhea / Headache / Hypoglycemia / Patients with any AE / Pruritus: N = 9
Procedure, shortened: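 This was a double-blind, multiple rising dose trial with patients randomized 3:1 to active or placebo per dose group. Oral dosing was once daily: a single dose on day 1, then days 3–9. Adverse events were recorded, and relatedness was investigator-defined. Hypoglycemia was defined as blood glucose <3.5 mmol/L. An end-of-study examination was done on days 15–21. Analysis was descriptive, randomized set (n = 48).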

[3] = Pharmacokinetics in plasma and urine; format: in vivo, human
Procedure, shortened: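 Plasma was sampled pre-dose on days −2, −1, 1, 2, 3 and 5–9, up to 48 h after the day 1 single dose and up to 72 h after the day 9 dose. Urine was collected on days 1 and 9. Analysis was by HPLC–MS/MS (LLOQ 1.11 nmol/L plasma, 4.44 nmol/L urine). AUC used linear-up/log-down trapezoids. Steady state was assessed from day 5–9 troughs with a log-scale repeated-measures model. n = 36.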

SGLT1 = conditions: in vitro; cited from earlier work
[4] = test system: patients with type 2 diabetes mellitus; assay: Derived creatinine clearance; format: in vivo, human
Procedure, shortened: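 Derived creatinine clearance was calculated from urinary creatinine concentration and volume in timed urine fractions, together with plasma creatinine. It is expressed as […] and given as change from baseline. Dosing was oral, once daily with 240 mL water: a single dose on day 1, then daily on days 3–9.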

[5] = test system: patients with type 2 diabetes mellitus; assay: Urine volume and micturition frequency; format: in vivo, human
Procedure, shortened: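 Urine volume and micturition frequency were recorded under controlled fluid intake, with oral once-daily dosing of test compound or placebo taken with 240 mL water. Dosing was a single dose on day 1, then days 3–9. Placebo was given within each dose group at a 3:1 active:placebo randomization.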

[6] = test system: patients with type 2 diabetes mellitus; assay: Laboratory electrolyte and lipid measurements; format: in vivo, human; conditions: normalized to a standard reference range
[7] = test system: patients with type 2 diabetes mellitus; assay: Weighted mean daily glucose; format: in vivo, human; conditions: for Mean MDG, mean (least squares) change from baseline to day 8: baseline day −2
Procedure, shortened: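 Eight-point weighted mean daily glucose was calculated as the 24 h glucose AUEC0–24 divided by 24 h. It was measured under standardized meals without OGTT on day −2 (baseline) and day 8, after multiple once-daily oral doses. Change from baseline is given as least squares means. Analysis used the treated set.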

OC[C@H]1O[C@@H](c2ccc(Cl)c(Cc3ccc(O[C@H]4CCOC4)cc3)c2)[C@H](O)[C@@H](O)[C@@H]1O [Empagliflozin]
FPG lower than on day 1 [1]: at least 14%
Tolerability (healthy volunteers): well tolerated
Diarrhea ([2]; 2.5 mg qd): 2 (22.2) n (%)
Headache ([2]; 2.5 mg qd): 0 n (%)
Hypoglycemia ([2]; 2.5 mg qd): 0 n (%)
Patients with any AE ([2]; 2.5 mg qd): 6 (66.7) n (%)
Pruritus ([2]; 2.5 mg qd): 1 (11.1) n (%)
Diarrhea ([2]; 10 mg qd): 0 n (%)
Headache ([2]; 10 mg qd): 1 (11.1) n (%)
Hypoglycemia ([2]; 10 mg qd): 2 (22.2) n (%)
Patients with any AE ([2]; 10 mg qd): 5 (55.6) n (%)
Pruritus ([2]; 10 mg qd): 0 n (%)
Diarrhea ([2]; 25 mg qd): 0 n (%)
Headache ([2]; 25 mg qd): 2 (22.2) n (%)
Hypoglycemia ([2]; 25 mg qd): 1 (11.1) n (%)
Patients with any AE ([2]; 25 mg qd): 5 (55.6) n (%)
Pruritus ([2]; 25 mg qd): 1 (11.1) n (%)
Diarrhea ([2]; 100 mg qd): 0 n (%)
Headache ([2]; 100 mg qd): 0 n (%)
Hypoglycemia ([2]; 100 mg qd): 0 n (%)
Patients with any AE ([2]; 100 mg qd): 3 (33.3) n (%)
Pruritus ([2]; 100 mg qd): 0 n (%)
Frequency of AEs ([2]; all patients receiving empagliflozin): 52.8%
Patients with hypoglycemic events (blood glucose <3.5 mmol/L) ([2]; all within 5 h of OGTT administration, moderate intensity): Three
Patients with AE leading to discontinuation of study treatment ([2]; cellulitis, moderate intensity, not believed related to study medication): 1 patient
Tolerability ([2]; multiple once-daily oral doses 2.5–100 mg): well tolerated
Fatalities or serious AEs ([2]; treatment period): no fatalities or serious AEs
Urinary tract or genital tract infections ([2]; treatment period): No urinary tract or genital tract infections were reported
Accumulation at steady state ([3]; 2.5–100 mg qd): up to 23%
half-life ([3]; human, plasma, oral, Mean t 1/2 at steady state, day 9, range over 2.5–100 mg qd): 10.3 to 18.8 h
Tmax ([3]; human, plasma, po): 1.5 to 3 h
Steady state reached by ([3]; repeated once-daily dosing, trough concentrations days 5–8): ≤ 5 days
Selectivity for SGLT2 over SGLT1 (SGLT1): > 2,500 fold
Change from baseline in derived creatinine clearance, mean (SD) ([4]; 2.5 mg qd, 16 h): −57.0 (59.4) mL/min 1.73 m^2
Change from baseline in derived creatinine clearance, mean (SD) ([4]; 2.5 mg qd, 166 h, n = 7): 360 (620) mL/min 1.73 m^2
Change from baseline in derived creatinine clearance, mean (SD) ([4]; 2.5 mg qd, 184 h): −20.3 (59.2) mL/min 1.73 m^2
Change from baseline in derived creatinine clearance, mean (SD) ([4]; 10 mg qd, 16 h): −28.7 (34.2) mL/min 1.73 m^2
Change from baseline in derived creatinine clearance, mean (SD) ([4]; 10 mg qd, 166 h): 12.8 (54.7) mL/min 1.73 m^2
Change from baseline in derived creatinine clearance, mean (SD) ([4]; 10 mg qd, 184 h): −38.4 (36.4) mL/min 1.73 m^2
Change from baseline in derived creatinine clearance, mean (SD) ([4]; 25 mg qd, 16 h): −89.2 (43.2) mL/min 1.73 m^2
Change from baseline in derived creatinine clearance, mean (SD) ([4]; 25 mg qd, 166 h): −40.3 (61.7) mL/min 1.73 m^2
Change from baseline in derived creatinine clearance, mean (SD) ([4]; 25 mg qd, 184 h): −52.4 (45.5) mL/min 1.73 m^2
Change from baseline in derived creatinine clearance, mean (SD) ([4]; 100 mg qd, 16 h): −21.0 (59.3) mL/min 1.73 m^2
Change from baseline in derived creatinine clearance, mean (SD) ([4]; 100 mg qd, 166 h): −10.6 (58.0) mL/min 1.73 m^2
Change from baseline in derived creatinine clearance, mean (SD) ([4]; 100 mg qd, 184 h): −14.4 (55.3) mL/min 1.73 m^2
Mean (SD) micturition day frequency ([5]; 2.5 mg qd, Day 1, day 07:00–18:59): 6.0 (1.2)
Mean (SD) micturition night frequency ([5]; 2.5 mg qd, Day 1, night 19:00–06:59): 3.7 (1.5)
Mean (SD) micturition day frequency ([5]; 2.5 mg qd, Day 8, day 07:00–18:59): 6.6 (1.8)
Mean (SD) micturition night frequency ([5]; 2.5 mg qd, Day 8, night 19:00–06:59): 3.7 (1.2)
Mean (SD) micturition day frequency ([5]; 2.5 mg qd, Day 9, day 07:00–18:59): 6.4 (1.9)
Mean (SD) micturition night frequency ([5]; 2.5 mg qd, Day 9, night 19:00–06:59): 3.4 (1.3)
Mean (SD) micturition day frequency ([5]; 10 mg qd, Day 1, day 07:00–18:59): 8.3 (1.7)
Mean (SD) micturition night frequency ([5]; 10 mg qd, Day 1, night 19:00–06:59): 3.8 (0.8)
Mean (SD) micturition day frequency ([5]; 10 mg qd, Day 8, day 07:00–18:59): 6.8 (1.6)
Mean (SD) micturition night frequency ([5]; 10 mg qd, Day 8, night 19:00–06:59): 4.0 (1.7)
Mean (SD) micturition day frequency ([5]; 10 mg qd, Day 9, day 07:00–18:59): 8.9 (1.7)
Mean (SD) micturition night frequency ([5]; 10 mg qd, Day 9, night 19:00–06:59): 3.7 (0.5)
Mean (SD) micturition day frequency ([5]; 25 mg qd, Day 1, day 07:00–18:59): 7.8 (2.6)
Mean (SD) micturition night frequency ([5]; 25 mg qd, Day 1, night 19:00–06:59): 4.3 (1.0)
Mean (SD) micturition day frequency ([5]; 25 mg qd, Day 8, day 07:00–18:59): 7.0 (1.6)
Mean (SD) micturition night frequency ([5]; 25 mg qd, Day 8, night 19:00–06:59): 4.8 (1.6)
Mean (SD) micturition day frequency ([5]; 25 mg qd, Day 9, day 07:00–18:59): 8.2 (2.0)
Mean (SD) micturition night frequency ([5]; 25 mg qd, Day 9, night 19:00–06:59): 4.1 (1.4)
Mean (SD) micturition day frequency ([5]; 100 mg qd, Day 1, day 07:00–18:59): 7.9 (2.4)
Mean (SD) micturition night frequency ([5]; 100 mg qd, Day 1, night 19:00–06:59): 3.6 (1.1)
Mean (SD) micturition day frequency ([5]; 100 mg qd, Day 8, day 07:00–18:59): 6.9 (1.5)
Mean (SD) micturition night frequency ([5]; 100 mg qd, Day 8, night 19:00–06:59): 4.7 (1.5)
Mean (SD) micturition day frequency ([5]; 100 mg qd, Day 9, day 07:00–18:59): 8.4 (2.5)
Mean (SD) micturition night frequency ([5]; 100 mg qd, Day 9, night 19:00–06:59): 3.7 (1.0)
Change in micturition frequency compared with placebo ([5]; controlled fluid intake conditions): no changes in urine volume or micturition frequency; also recorded: no changes to micturition frequency
Calcium, mean (SD), last value on treatment ([6]; 2.5 mg qd): 2.3 (0.1) mmol/l
HDL-cholesterol, mean (SD), last value on treatment ([6]; 2.5 mg qd): 16 (18) mg/dL
Potassium, mean (SD), last value on treatment ([6]; 2.5 mg qd): 4.2 (0.3) mmol/l
Sodium, mean (SD), last value on treatment ([6]; 2.5 mg qd): 140 (2) mmol/l
Total cholesterol, mean (SD), last value on treatment ([6]; 2.5 mg qd): 175 (11) mg/dL
Triglycerides, mean (SD), last value on treatment ([6]; 2.5 mg qd): 171 (65) mg/dL
HDL-cholesterol, mean (SD), last value on treatment ([6]; 10 mg qd, N = 8): 31 (18) mg/dL
Calcium, mean (SD), last value on treatment ([6]; 10 mg qd): 2.3 (0.1) mmol/l
Potassium, mean (SD), last value on treatment ([6]; 10 mg qd): 4.4 (0.3) mmol/l
Sodium, mean (SD), last value on treatment ([6]; 10 mg qd): 140 (1) mmol/l
Total cholesterol, mean (SD), last value on treatment ([6]; 10 mg qd): 171 (25) mg/dL
Triglycerides, mean (SD), last value on treatment ([6]; 10 mg qd): 114 (42) mg/dL
Calcium, mean (SD), last value on treatment ([6]; 25 mg qd): 2.3 (0.1) mmol/l
HDL-cholesterol, mean (SD), last value on treatment ([6]; 25 mg qd): 41 (17) mg/dL
Potassium, mean (SD), last value on treatment ([6]; 25 mg qd): 4.1 (0.3) mmol/l
Sodium, mean (SD), last value on treatment ([6]; 25 mg qd): 139 (2) mmol/l
Total cholesterol, mean (SD), last value on treatment ([6]; 25 mg qd): 174 (13) mg/dL
Triglycerides, mean (SD), last value on treatment ([6]; 25 mg qd): 89 (26) mg/dL
Calcium, mean (SD), last value on treatment ([6]; 100 mg qd): 2.3 (0.1) mmol/l
HDL-cholesterol, mean (SD), last value on treatment ([6]; 100 mg qd): 37 (18) mg/dL
Potassium, mean (SD), last value on treatment ([6]; 100 mg qd): 4.5 (0.3) mmol/l
Sodium, mean (SD), last value on treatment ([6]; 100 mg qd): 139 (2) mmol/l
Total cholesterol, mean (SD), last value on treatment ([6]; 100 mg qd): 174 (11) mg/dL
Triglycerides, mean (SD), last value on treatment ([6]; 100 mg qd): 97 (27) mg/dL
Mean MDG (SD), Day 8 ([7]; 2.5 mg qd, without OGTT): 134 (42.7) mg/dL
Mean MDG change from baseline to day 8, difference to placebo ([7]; 2.5 mg qd, without OGTT): −15.5, p < 0.05 mg/dL
Mean MDG, mean (least squares) change from baseline to day 8 ([7]; 2.5 mg qd, without OGTT): -29.0 mg/dL
Mean MDG (SD), Day 8 ([7]; 10 mg qd, n = 8, without OGTT): 124 (18.9) mg/dL
Mean MDG change from baseline to day 8, difference to placebo ([7]; 10 mg qd, without OGTT): −23.5, p < 0.01 mg/dL
Mean MDG, mean (least squares) change from baseline to day 8 ([7]; 10 mg qd, without OGTT): -37.0 mg/dL
Mean MDG (SD), Day 8 ([7]; 25 mg qd, without OGTT): 133 (36.2) mg/dL
Mean MDG change from baseline to day 8, difference to placebo ([7]; 25 mg qd, without OGTT): −15.0, p = 0.052 mg/dL
Mean MDG, mean (least squares) change from baseline to day 8 ([7]; 25 mg qd, without OGTT): -28.5 mg/dL
Mean MDG (SD), Day 8 ([7]; 100 mg qd, without OGTT): 154 (17.9) mg/dL
Mean MDG change from baseline to day 8, difference to placebo ([7]; 100 mg qd, without OGTT): −10.6, p = 0.168 mg/dL
Mean MDG, mean (least squares) change from baseline to day 8 ([7]; 100 mg qd, without OGTT): -24.1 mg/dL

Reference: publication PMC3889329 (Diabetes Therapy, 2013)
